Data on 14 molecules can be found in PubChem BioAssay AID651628 (The Scripps Research Institute Molecular Screening Center, 2012).

A number with no mark means an inactive call. Activity calls are given as the source filed them.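 The calls were made as follows: active = at least one off-target enzyme showing weaker fluorescent probe labeling in any proteome panel; inactive = no off-target enzyme affected in any panel.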 Where only a bound is given, the exact number is not on record here.

This assay concerns Soluble Proteome. The experiment in a line: anti-target inhibition in MCF7 proteome, late-stage follow-up, selectivity assay for PAD4 inhibitor project, cell lysate, gel-based fluorescence, soluble and membrane fractions (AID 651628). The conditions noted are these: CA-Rh gel-based ABPP, anti-target count, at 10 µM, hits give high values. Summed up: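 Buffer or medium: DPBS; System: MCF7 soluble or membrane proteome; Quantity: proteome protein concentration of 1 mg/ml; Also added: CA-Rh probe, 10 µM; Times: compound pre-incubation 1 h, then probe labelling 1 h, both 25 °C; Control set: DMSO-only reference; Signal: SDS-PAGE separation with in-gel fluorescence scanning of labelled bands.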

As for `COC(=O)c1cccc(-c2ccc3c(n2)C(=O)C(N)=CC3=O)n1`, the number of anti-targets was 0.

`COC1=C(I)C(=O)c2nc(C#N)ccc2C1=O`: the number of anti-targets is > 5 (active).

On to `NC1=CC(=O)c2ccc(-c3ccccn3)nc2C1=O`, for which the number of anti-targets was 0.

As to `COC1=C(N)C(=O)c2ncccc2C1=O`, the number of anti-targets is 0.

Turning to `COC1=CC(=O)c2nc(C#N)ccc2C1=O`, the number of anti-targets is > 5 (active).

For `NC1=CC(=O)c2cccnc2C1=O`, the number of anti-targets was 0.

Consider `COC1=C(Br)C(=O)c2nc(-c3ccccn3)ccc2C1=O`, for which the number of anti-targets is 0.

Take `COC1=C(N)C(=O)c2nc(-c3nc(C(=O)O)c(C)c(-c4ccc(OC)c(OC)c4O)c3N)ccc2C1=O`: the number of anti-targets was 0.

For `O=C1C=C(Br)C(=O)c2ncccc21`, the number of anti-targets is > 5 (active).

Turning to `COC(=O)c1nc(C(=O)OC)c(NC(C)=O)c(-c2ccccc2Br)c1C`, the number of anti-targets is 0.

Consider `NC1=CC(=O)c2ccc(-c3cccc(C(=O)O)n3)nc2C1=O`, for which the number of anti-targets was 0.

Turning to `O=C1C(O)=C(O)C(=O)c2ncccc21`, the number of anti-targets was 0.

Consider `COC(=O)c1cccc(-c2ccc3c(n2)C(=O)C(Br)=CC3=O)n1`, for which the number of anti-targets was 0.

Consider `COC1=C(Br)C(=O)c2ncccc2C1=O`, for which the number of anti-targets was > 5 (active).
